From ChEMBL document CHEMBL1124921, “Alpha-diketone and alpha-keto ester derivatives of N-protected amino acids and peptides as novel inhibitors of cysteine and serine proteinases” (J Med Chem, 1990)
Where a SMILES comes first, the peptide text is derived from it. The star is where a group is joined. Cbz = O=C(OCc1ccccc1)*

Assays:
Chymotrypsinogen A = Chymotrypsinogen A (Bos taurus, UniProt P00766); assay: Inhibition of alpha-chymotrypsin
How it was run: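 Commercial α-chymotrypsin was assayed continuously with N-Suc-Ala-Ala-Pro-Phe-p-nitroanilide as substrate in HEPES buffer instead of Tris. […] Errors under 30%.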

[1] = Inhibition of Calpain; parameters: species or system Gallus gallus
How it was run: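 Calpain purified from chicken gizzard, run as a continuous enzyme assay following a previously published method. Apparent dissociation constants Ki were derived for competitive inhibition; errors under 30%.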

SMILES: CC(C)[C@H](NC(=O)OCc1ccccc1)C(=O)N[C@H](Cc1ccccc1)C(=O)C(F)(F)F
- Ki (Chymotrypsinogen A): 45 µM
- Ki [1]: > 180 µM

SMILES: CC(=O)C(=O)[C@H](Cc1ccccc1)NC(=O)[C@@H](NC(=O)OCc1ccccc1)C(C)C
- Ki (Chymotrypsinogen A): 0.2 µM
- Ki [1]: 0.7 µM

SMILES: O=C(N[C@@H](Cc1ccccc1)C(=O)C(F)(F)F)c1ccccc1
- Ki (Chymotrypsinogen A): 2.3 µM
- Ki [1]: > 1000 µM

SMILES: CCOC(=O)C(=O)[C@H](Cc1ccccc1)NC(=O)[C@@H](NC(=O)OCc1ccccc1)C(C)C
- Ki (Chymotrypsinogen A): 0.06 µM
- Ki [1]: 0.6 µM

SMILES: CC(C)[C@H](NC(=O)OCc1ccccc1)C(=O)N[C@@H](Cc1ccccc1)C(=O)C(F)(F)F
- Ki (Chymotrypsinogen A): 2.4 µM
- Ki [1]: > 180 µM

SMILES: COC(=O)C(=O)[C@H](Cc1ccccc1)NC(=O)c1ccccc1
- Ki (Chymotrypsinogen A): 0.15 µM
- Ki [1]: 150 µM

SMILES: CC(=O)C(=O)[C@H](Cc1ccccc1)NC(=O)OCc1ccccc1
- Ki (Chymotrypsinogen A): 1.2 µM
- Ki [1]: 250 µM

SMILES: CCOC(=O)C(=O)[C@H](Cc1ccccc1)NC(=O)OCc1ccccc1
- Ki (Chymotrypsinogen A): 0.13 µM
- Ki [1]: 92 µM

SMILES: COC(=O)C(=O)[C@H](Cc1ccccc1)NC(=O)[C@@H](NC(=O)OCc1ccccc1)C(C)C
- Ki (Chymotrypsinogen A): 0.06 µM
- Ki [1]: 0.4 µM

SMILES: CC(=O)[C@H](Cc1ccccc1)NC(=O)OCc1ccccc1
- Ki [1]: > 2000 µM

SMILES: O=C[C@H](Cc1ccccc1)NC(=O)c1ccccc1
- Ki (Chymotrypsinogen A): 64 µM
- Ki [1]: 4 µM

SMILES: O=C(N[C@@H](Cc1ccccc1)C(=O)C(F)F)c1ccccc1
- Ki (Chymotrypsinogen A): 7.7 µM
- Ki [1]: > 1000 µM

SMILES: O=C[C@H](Cc1ccccc1)NC(=O)OCc1ccccc1
- Ki (Chymotrypsinogen A): 360 µM
- Ki [1]: 3 µM

SMILES: CC(C)[C@H](NC(=O)OCc1ccccc1)C(=O)N[C@H](C=O)Cc1ccccc1 (Cbz-Val-Phe-aldehyde)
- Ki (Chymotrypsinogen A): 54 µM
- Ki [1]: 0.01 µM
